Article PMC11005929 (Diabetes, Metabolic Syndrome and Obesity, 2024)

Columns and labels:
[1] = Phase 3 trial; cited from earlier work
[2] = tested on: DIO mice; experiment: Repeated administration in diet-induced obesity; type: in vivo, mouse; conditions: s.c. once daily (DR10627 3, 10, 30 nmol/kg; liraglutide 80 nmol/kg)
In short: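 Male C57BL/6 mice, 7 weeks old, kept 11 weeks on a 60% kcal fat diet; those at 42.2–48.7 g were randomised (n=10/group). Standard-diet mice served as normal controls. Dosed s.c. once daily at 5 mL/kg for 57 days. Body weight and food intake were recorded after dosing, and weight change and cumulative intake were calculated. Mean ± SD.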

[3] = tested on: db/db mice; experiment: Glucose-lowering effect of repeated administration in db/db mice; type: in vivo, mouse
[4] = tested on: non-diabetic participants; conditions: 2-year treatment, SCALE trials; cited from earlier work

taspoglutide
rate of antitaspoglutide antibodies detection [1]: 49%

CCCCCCCCCCCCCCCC(=O)N[C@@H](CCC(=O)NCCCC[C@H](NC(=O)[C@H](C)NC(=O)[C@H](C)NC(=O)[C@H](CCC(N)=O)NC(=O)CNC(=O)[C@H](CCC(=O)O)NC(=O)[C@H](CC(C)C)NC(=O)[C@H](Cc1ccc(O)cc1)NC(=O)[C@H](CO)NC(=O)[C@H](CO)NC(=O)[C@@H](NC(=O)[C@H](CC(=O)O)NC(=O)[C@H](CO)NC(=O)[C@@H](NC(=O)[C@H](Cc1ccccc1)NC(=O)[C@@H](NC(=O)CNC(=O)[C@H](CCC(=O)O)NC(=O)[C@H](C)NC(=O)[C@@H](N)Cc1c[nH]cn1)[C@@H](C)O)[C@@H](C)O)C(C)C)C(=O)N[C@@H](CCC(=O)O)C(=O)N[C@@H](Cc1ccccc1)C(=O)N[C@H](C(=O)N[C@@H](C)C(=O)N[C@@H](Cc1c[nH]c2ccccc12)C(=O)N[C@@H](CC(C)C)C(=O)N[C@H](C(=O)N[C@@H](CCCNC(=N)N)C(=O)NCC(=O)N[C@@H](CCCNC(=N)N)C(=O)NCC(=O)O)C(C)C)[C@@H](C)CC)C(=O)O [liraglutide]
body weight from D5 to D57 compared to the vehicle [2]: significantly reduced | blood glucose level before administration on D28 ([3]; 50 nmol/kg s.c. once daily, n=10, mean ± SD, vehicle 33.6 ± 6.4): 27.0 ± 3.9 mM | blood glucose levels after treatment on D1 ([3]; first s.c. dose (DR10627 2, 6, 18 nmol/kg; liraglutide 50 nmol/kg)): decreased significantly | weight loss [4]: 5–10%
